One molecule from ChEMBL document CHEMBL4004837, “Synthesis and Characterization of Urofuranoic Acids: In Vivo Metabolism of 2-(2-Carboxyethyl)-4-methyl-5-propylfuran-3-carboxylic Acid (CMPF) and Effects on in Vitro Insulin Secretion” (J Med Chem, 2017) can be followed below.

Each structure is given as a SMILES string.

A short description of series [1]: AUC in mouse at 1 mg/kg, iv. The format is ADME, organism-based. Particulars: in vivo.
Series [2] can be described thus: Half life in mouse at 1 mg/kg, iv. Particulars: in vivo. The class given is ADME, organism-based. In short, it runs like this:
(§1)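 Mouse pharmacokinetics after single intravenous CMPF dosing at 1 or 3 mg/kg. Plasma exposure was followed over time to derive AUC, C0, terminal half-life, clearance and volume of distribution.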

Series [3] in a line: Volume of distribution in mouse at 3 mg/kg, iv. The format is ADME, organism-based. As to conditions: in vivo. In short, it runs like this:
as §1

For series [4], the system named is Plasma. Briefly: Drug metabolism in CD1 mouse plasma assessed as loss of C2 carboxyl during fragmentation at 6 mg/kg, ip dosed once daily for 3 days followed by dosing of 1:1 mixtures of 2-(2-Carboxyethyl)-4-methyl-5-(1-propyl-1-13C)furan-3-carboxylic Acid and test compound on day 4 and 5 measured 1 hr post dose on day 5 by HPLC-MS analysis. The format is ADME, organism-based. Particulars: in vivo. In short, it runs like this:
(§2)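 CMPF given 6 mg/kg i.p. once daily for three days. On days four and five, 1:1 mixtures of stable-isotope-labelled and unlabelled CMPF were dosed. Mice were killed 1 h after the day-five dose. Plasma, adipose, muscle and liver were collected and analysed by HPLC-MS (MS/MS for product ions). Metabolites were identified by their distinctive isotope patterns from the labelled/unlabelled mixture.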

Series [5] is described as follows: Drug metabolism in CD1 mouse adipose assessed as loss of C2 carboxyl during fragmentation at 6 mg/kg, ip dosed once daily for 3 days followed by dosing of 1:1 mixtures of 2-(2-Carboxyethyl)-4-methyl-5-(1-propyl-1-13C)furan-3-carboxylic Acid and test compound on day 4 and 5 measured 1 hr post dose on day 5 by HPLC-MS analysis. As to conditions: in vivo. The class given is ADME, organism-based, Adipose tissue. The method, boiled down: (§3)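 Mice received CMPF 6 mg/kg intraperitoneally for three days, then 1:1 labeled/unlabeled CMPF mixtures on days four and five. On day five they were euthanized 1 h post-dose, and plasma, adipose, muscle and liver were collected. Samples were analysed by HPLC-MS, with MS/MS of product ions. Metabolites were identified by the distinctive isotope patterns from the 1:1 label mixture.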

Series [6] in a line: Drug metabolism in CD1 mouse muscle assessed as loss of C2 carboxyl during fragmentation at 6 mg/kg, ip dosed once daily for 3 days followed by dosing of 1:1 mixtures of 2-(2-Carboxyethyl)-4-methyl-5-(1-propyl-1-13C)furan-3-carboxylic Acid and test compound on day 4 and 5 measured 1 hr post dose on day 5 by HPLC-MS analysis. The class given is ADME, organism-based, Muscle tissue. Particulars: in vivo. In short, it runs like this:
as §3

In series [7] the test system is Plasma. As to the kind of experiment: Drug metabolism in CD1 mouse plasma assessed as loss of C2 carboxyl during fragmentation at 6 mg/kg, ip dosed once daily for 3 days followed by dosing of 1:1 mixtures of 2-(2-(Carboxy-13C)ethyl)-4-methyl-5-propylfuran-3-carboxylic-2-13C Acid and test compound on day 4 and 5 measured 1 hr post dose on day 5 by HPLC-MS analysis. The format is ADME, organism-based. Particulars: in vivo. The method, boiled down: as §2

The target of a further series is CYP2C9 (Homo sapiens, UniProt P11712). Briefly: Inhibition of human microsomal CYP2C9 at 10 uM after 10 mins by single quad LC/MS analysis. As to conditions: microsomes. The class given is ADME.
Sequence of CYP2C9 (P11712 whole entry): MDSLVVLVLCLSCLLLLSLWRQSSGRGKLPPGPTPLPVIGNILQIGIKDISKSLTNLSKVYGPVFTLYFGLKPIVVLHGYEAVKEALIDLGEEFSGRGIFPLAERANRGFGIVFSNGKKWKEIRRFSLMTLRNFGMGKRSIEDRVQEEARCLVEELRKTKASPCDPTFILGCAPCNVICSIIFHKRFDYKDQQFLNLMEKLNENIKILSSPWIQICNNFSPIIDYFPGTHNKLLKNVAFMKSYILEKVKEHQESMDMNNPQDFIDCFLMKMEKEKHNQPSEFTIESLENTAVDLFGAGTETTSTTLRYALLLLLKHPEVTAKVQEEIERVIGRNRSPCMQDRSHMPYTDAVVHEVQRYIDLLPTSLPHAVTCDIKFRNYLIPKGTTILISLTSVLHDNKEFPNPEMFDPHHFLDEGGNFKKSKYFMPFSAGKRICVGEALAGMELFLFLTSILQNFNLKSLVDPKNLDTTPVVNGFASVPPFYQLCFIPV
Series [8] is described as follows: Suppression of high glucose stimulated insulin secretion in mouse pancreatic islets at 200 uM treated for 24 hrs followed by glucose stimulation for 20 mins by HTRF assay relative to control. The format is ADME, cell-based. Particulars: pancreatic islet. In short, it runs like this:
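Mouse islet screening assay in high-glucose (20 mM) medium with compounds at 200 µM. Insulin secretion is expressed as fold change relative to vehicle. Mean of n = 4 experiments with SEM; significance by Student's t-test, p ≤ 0.05.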
For orientation: In TR-FRET formats the signal depends on donor and acceptor labels being close together.

The nature of series [9]: Suppression of glucose-stimulated insulin secretion in mouse pancreatic islet at 200 uM incubated for 24 hrs followed by glucose stimulation for 20 mins by HTRF assay. The format is ADME, cell-based. In short, it runs like this:
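Mouse islets treated with compounds at 200 µM. Insulin secretion was then measured under low- and high-glucose GSIS conditions and under KCl stimulation, and intracellular insulin content was measured. Mean of n = 4-5 experiments with SEM.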

Series [10] deals with Plasma. As to the kind of experiment: Drug metabolism in CD1 mouse plasma assessed as monoacylglycerol conjugate formation at 6 mg/kg, ip dosed once daily for 3 days followed by dosing of 1:1 mixtures of 2-(2-(Carboxy-13C)ethyl)-4-methyl-5-propylfuran-3-carboxylic-2-13C Acid and test compound on day 4 and 5 measured 1 hr post dose on day 5 by HPLC-MS analysis. The class given is ADME, organism-based. Particulars: in vivo. In short, it runs like this: as §2

Series [11] can be described thus: Drug metabolism in CD1 mouse muscle assessed as monoacylglycerol conjugate formation at 6 mg/kg, ip dosed once daily for 3 days followed by dosing of 1:1 mixtures of 2-(2-(Carboxy-13C)ethyl)-4-methyl-5-propylfuran-3-carboxylic-2-13C Acid and test compound on day 4 and 5 measured 1 hr post dose on day 5 by HPLC-MS analysis. The format is ADME, organism-based, Muscle tissue. Particulars: in vivo. The method, boiled down:
as §3

Series [12] concerns Plasma. Briefly: Drug metabolism in CD1 mouse plasma assessed as diacylglycerol conjugate formation at 6 mg/kg, ip dosed once daily for 3 days followed by dosing of 1:1 mixtures of 2-(2-(Carboxy-13C)ethyl)-4-methyl-5-propylfuran-3-carboxylic-2-13C Acid and test compound on day 4 and 5 measured 1 hr post dose on day 5 by HPLC-MS analysis. The class given is ADME, organism-based. Particulars: in vivo. The method, boiled down: as §2

In series [13] the test system is Liver. Briefly: Drug metabolism in CD1 mouse liver assessed as diacylglycerol conjugate formation at 6 mg/kg, ip dosed once daily for 3 days followed by dosing of 1:1 mixtures of 2-(2-(Carboxy-13C)ethyl)-4-methyl-5-propylfuran-3-carboxylic-2-13C Acid and test compound on day 4 and 5 measured 1 hr post dose on day 5 by HPLC-MS analysis. The class given is ADME, organism-based. Particulars: in vivo. The method, boiled down: as §3

Series [14] concerns Plasma. As to the kind of experiment: Drug metabolism in CD1 mouse plasma assessed as monoacylglycerol conjugate formation at 6 mg/kg, ip dosed once daily for 3 days followed by dosing of 1:1 mixtures of 2-(2-Carboxyethyl)-4-methyl-5-propyl-(3-13C-furan)-3-13Ccarboxylateand test compound on day 4 and 5 measured 1 hr post dose on day 5 by HPLC-MS analysis. Particulars: in vivo. The class given is ADME, organism-based. The method, boiled down: as §2

Series [15] in a line: Drug metabolism in CD1 mouse muscle assessed as monoacylglycerol conjugate formation at 6 mg/kg, ip dosed once daily for 3 days followed by dosing of 1:1 mixtures of 2-(2-Carboxyethyl)-4-methyl-5-propyl-(3-13C-furan)-3-13Ccarboxylateand test compound on day 4 and 5 measured 1 hr post dose on day 5 by HPLC-MS analysis. The format is ADME, organism-based, Muscle tissue. Particulars: in vivo. In short, it runs like this:
as §3

Series [16] deals with Liver. As to the kind of experiment: Drug metabolism in CD1 mouse liver assessed as monoacylglycerol conjugate formation at 6 mg/kg, ip dosed once daily for 3 days followed by dosing of 1:1 mixtures of 2-(2-Carboxyethyl)-4-methyl-5-propyl-(3-13C-furan)-3-13Ccarboxylateand test compound on day 4 and 5 measured 1 hr post dose on day 5 by HPLC-MS analysis. The format is ADME, organism-based. Particulars: in vivo. In short, it runs like this:
as §3

The nature of series [17]: Drug metabolism in CD1 mouse adipose assessed as monoacylglycerol conjugate formation at 6 mg/kg, ip dosed once daily for 3 days followed by dosing of 1:1 mixtures of 2-(2-Carboxyethyl)-4-methyl-5-propyl-(3-13C-furan)-3-13Ccarboxylateand test compound on day 4 and 5 measured 1 hr post dose on day 5 by HPLC-MS analysis. The class given is ADME, organism-based, Adipose tissue. As to conditions: in vivo. In short, it runs like this:
as §3

The nature of series [18]: Drug metabolism in CD1 mouse muscle assessed as diacylglycerol conjugate formation at 6 mg/kg, ip dosed once daily for 3 days followed by dosing of 1:1 mixtures of 2-(2-Carboxyethyl)-4-methyl-5-propyl-(3-13C-furan)-3-13Ccarboxylateand test compound on day 4 and 5 measured 1 hr post dose on day 5 by HPLC-MS analysis. The format is ADME, organism-based, Muscle tissue. Particulars: in vivo. The method, boiled down:
as §3

Series [19] in a line: Drug metabolism in CD1 mouse muscle assessed as oxidative metabolites formation at 6 mg/kg, ip dosed once daily for 3 days followed by dosing of 1:1 mixtures of 2-(2-Carboxyethyl)-4-methyl-5-propyl-(3-13C-furan)-3-13Ccarboxylateand test compound on day 4 and 5 measured 1 hr post dose on day 5 by HPLC-MS analysis. The format is ADME, organism-based, Muscle tissue. Particulars: in vivo. The method, boiled down: as §2

Take `CCCc1oc(CCC(=O)O)c(C(=O)O)c1C`: the AUC (in general, the area under the concentration-time curve, a measure of exposure) in series [1] stood at 89.3 µM·h. Moreover, in [2], the half-life (commonly the time needed for the level to fall by half in the phase considered) is 4.5 h. Moreover, the distribution volume (Vd) (as a rule, a proportionality between amount in the body and measured concentration, not a real space) in [3] was 0.2 L/kg. For the same molecule, the Drug metabolism entry is listed as “Metabolite_Detected” in the series with Plasma [4]; “Metabolite_Detected” in [5]; “Metabolite_Detected” in [6]; “Metabolite_Detected” in the series on Plasma [7]; “Metabolite_Notdetected” in the series on Plasma [10]; “Metabolite_Notdetected” in series [11]. The Drug metabolism result (in the series with Plasma [12]; in the series on Liver [13]; in the series on Plasma [14]; in [15]; with Liver [16]; in series [17]) was “Metabolite_Notdetected” in each case. Further, the Drug metabolism result in [18] and in [19] was “Metabolite_Notdetected” throughout. For the same molecule, the inhibition – broadly, the drop in the measured response relative to a control, in per cent – at 10 min, 10 µM against CYP2C9 was 0%. The Activity result in [8] and in series [9] was “Toxic” each time.
